# Assay results: paper PMC4725056 (Nature chemistry, 2015)
# Columns and labels:
# Format in all cases: cell-based, human
# [1] = tested on: lung cancer H1299 cells; assay: Cell proliferation; details: DC_AC50 (10 μM)
# [2] = tested on: H1299 cells; assay: Measurement of ROS production; details: pretreated with 1 mM or 3 mM NAC for one hour, followed by 5 μM DC_AC50 for 12 hours
# [3] = tested on: p-AMPK and p-ACC1 in H1299 cells; assay: AMPK and ACC1 phosphorylation; details: together with DC_AC50 (10 μM), 12 hours
# [4] = tested on: H1299 cells; assay: Total cellular copper content by inductively coupled plasma mass spectrometry; details: copper chelator control
# Summary of the method: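 Total cellular copper in H1299 cells measured by inductively coupled plasma mass spectrometry after test-compound treatment; tetrathiomolybdate served as the copper-chelator control.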
# [5] = tested on: H1299 cells; assay: Lipid biosynthesis; details: 10 μM compound C together with DC_AC50
Compound,rescue of cell-proliferation inhibition by DC_AC50 [1],rescue of DC_AC50-induced ROS increase [2],rescue of DC_AC50-induced AMPK and ACC1 phosphorylation [3],decrease of the total cellular copper content [4] [%],rescue of lipid biosynthesis reduced by DC_AC50 [5]
"CC(=O)N[C@@H](CS)C(=O)O [NAC, N-acetyl-L-cysteine]",partially rescued,rescued almost completely,failed to rescue,–,–
"[SH-].[SH-].[S]=[Mo]=[S] [TM, tetrathiomolybdate]",–,–,–,~40,–
c1cc(-c2cnn3cc(-c4ccc(OCCN5CCCCC5)cc4)cnc23)ccn1 [compound C],partially rescued,–,almost completely reversed,–,recovered
